This is a sample that favours compounds with a hit; in the whole collection about 2.5% have one here.
SENP8 block-1 = human SENP8 protease inhibitors, primary screen, biochemical, fluorescence, Nedd8 protein substrate, uHTS. AID 602440, 2012. inhibition, % at 20 µM. recombinant SENP8. Sentrin-specific protease 8 (Homo sapiens), Q96LD8. 0.64% of 360,000 active; in the data active means inhibition mostly above about 40%, no sharp cut-off; inactive means mostly below about 27%
Target sequence (Q96LD8 whole entry, looked up): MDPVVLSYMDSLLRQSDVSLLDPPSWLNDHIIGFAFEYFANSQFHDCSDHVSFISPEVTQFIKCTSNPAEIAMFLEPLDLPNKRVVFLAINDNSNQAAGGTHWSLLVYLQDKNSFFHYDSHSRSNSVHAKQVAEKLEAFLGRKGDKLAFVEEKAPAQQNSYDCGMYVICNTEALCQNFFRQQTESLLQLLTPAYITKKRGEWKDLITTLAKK
SENP8 block-2 = SENP8 protease inhibitors, primary screen, biochemical, luminescence | purified SENP8, Z-RLRGG-aminoluciferin cleavage | 1.2% of 330,000 active | inhibition, % at 10 µM | AID 2540, 2010; in the data active means inhibition above about 50%
SENP7 block = SENP7 protease inhibitors, primary screen, biochemical, luminescence, uHTS; recombinant SENP7, Z-RLRGG-aminoluciferin luminescence, 40 min; inhibition, % at 5 µM; 1.5% of 330,000 active; AID 434973, 2010;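 active means inhibition above about 50% at the single test dose, limit read from the data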
SENP6 block = SENP6 protease inhibitors, primary screen, biochemical, luminescence, uHTS. inhibition, % at 10 µM. Recombinant SENP6 catalytic domain, aminoluciferin luminescence. AID 2599, 2010. 1.8% of 330,000 active;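 active means inhibition above about 50% at the single tested dose, limit read from the data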
SENP1 inh = human SENP1 catalytic domain inhibitors, primary screen, biochemical, FRET, uHTS; recombinant SENP1 catalytic domain, CyPet-SUMO1-YPet FRET cleavage; 0.21% of 360,000 active; AID 624204, 2012; Sentrin-specific protease 1 (Homo sapiens), Q9P0U3; inhibition, % at 10 µM;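 active means inhibition at least 30% at 10 µM, raw YFP signal under a set limit, fluorescence ratio 0.5 to 1.5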
Target sequence (Q9P0U3 419-644 limits assumed): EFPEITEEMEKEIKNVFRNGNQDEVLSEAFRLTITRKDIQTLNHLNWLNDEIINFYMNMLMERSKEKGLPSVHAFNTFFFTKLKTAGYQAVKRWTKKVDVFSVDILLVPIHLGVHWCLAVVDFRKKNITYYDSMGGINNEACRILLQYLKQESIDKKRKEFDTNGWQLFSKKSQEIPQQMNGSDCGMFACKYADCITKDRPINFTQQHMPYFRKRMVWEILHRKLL
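Compound: 10 µM single point, 0.5% DMSO; Test system: hSENP1 catalytic domain, recombinant; Timing: 50 min reaction at room temperature; Technique: FRET, CFP and YFP emission; Control set: no-enzyme wells low, DMSO-plus-enzyme wells high control.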
SENP8 conf = SENP8 protease inhibitors, retest, confirmation, biochemical, luminescence, single concentration; shares compounds with SENP7 block; Recombinant SENP8, Z-RLRGG-aminoluciferin luminescence, 60 min; inhibition, % at 12.5 µM; 40% of 6,200 active; AID 488912, 2010;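 active means mean inhibition across replicates above about 50%, limit read from the data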
SENP6 confirm = SENP6 protease inhibitors, confirmation, biochemical, luminescence, single concentration; recombinant SENP6, Z-RLRGG-aminoluciferin luminescence; inhibition, % at 12.5 µM; 58% of 6,200 active; shares compounds with SENP7 block
SENP7 confirm = SENP7 protease inhibitors, retest, confirmation, biochemical, luminescence, single concentration; inhibition, % at 12.5 µM; 69% of 6,200 active; recombinant SENP7, Z-RLRGG-aminoluciferin luminescence, 40 min; AID 488917, 2010; shares compounds with SENP7 block
Casp3 select = caspase-3 protease inhibitors, confirmation, selectivity assay for SENP inhibitor project, biochemical, single concentration | inhibition, % at 12.5 µM | shares compounds with SENP7 block | 60% of 6,200 active | AID 488918, 2010 | purified caspase-3, Z-DEVD-aminoluciferin luminescence, 60 min;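 active means mean inhibition above about 50%, limit read from the data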
SENP luc ctr = counter-screen for SENP inhibitors: luminescence interference; shares compounds with SENP7 block; Pre-incubated SENP8/Z-RLRGG-aminoluciferin, luciferase luminescence interference; inhibition, % at 12.5 µM; 39% of 6,200 active; AID 488919;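 active means mean inhibition above about 50% when retested at one dose, limit read from the data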
Hits are given with their value.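 How the source made its calls, unless noted: active means mean inhibition above about 50% in the one-dose retest (limit read from the data); inactive means the rest.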

What do the screens show for `CC1(c2ccc3ccccc3c2)NC(=O)N(CC(=O)Nc2cccc(S(=O)(=O)N3CCOCC3)c2)C1=O` (centres undefined)?
SENP8 block-1: inactive; SENP8 block-2: inactive; SENP7 block: inactive; SENP6 block: inactive; SENP1 inh: inactive

What do the screens show for `C/C(=N\OCc1cccc(C(=O)O)c1)c1ccc(Cl)cc1`?
SENP8 block-1: inactive; SENP8 block-2: 97; SENP7 block: 101; SENP6 block: 97; SENP1 inh: inactive; SENP8 conf: 99; SENP6 confirm: 100; SENP7 confirm: 103; Casp3 select: 97; SENP luc ctr: 98

What do the screens show for `NC(=O)CC1Nc2cccc3cccc(c23)NC1=O` (centres undefined)?
SENP8 block-1: inactive; SENP8 block-2: 77; SENP7 block: inactive; SENP6 block: 91; SENP1 inh: inactive; SENP8 conf: inactive; SENP6 confirm: inactive; SENP7 confirm: inactive; Casp3 select: inactive; SENP luc ctr: inactive

Results for COc1ccc(-c2nc3ccc([N+](=O)[O-])cc3o2)cc1 ?
SENP8 block-1: inactive; SENP8 block-2: inactive; SENP7 block: 69; SENP6 block: inactive; SENP1 inh: inactive; SENP8 conf: inactive; SENP6 confirm: inactive; SENP7 confirm: inactive; Casp3 select: inactive; SENP luc ctr: inactive

How did Cc1cc(NC(=O)CN2C(=O)/C(=C/c3ccc(C(C)C)cc3)SC2=S)no1 do in these assays?
SENP8 block-1: inactive; SENP1 inh: inactive

Results for COc1cccc(C(=O)Nc2ccccc2F)c1 ?
SENP8 block-1: inactive; SENP8 block-2: inactive; SENP7 block: inactive; SENP6 block: inactive; SENP1 inh: inactive

Results for O=C(Nc1ccc2c(c1)CCC2)c1ccccc1 ?
SENP8 block-1: inactive; SENP8 block-2: 82; SENP7 block: 88; SENP6 block: 84; SENP1 inh: inactive; SENP8 conf: 90; SENP6 confirm: 89; SENP7 confirm: 98; Casp3 select: 88; SENP luc ctr: 87

How did N#CCC(=O)Nc1ccc(C(=O)NCc2ccccn2)cc1 do in these assays?
SENP8 block-1: inactive; SENP8 block-2: inactive; SENP7 block: inactive; SENP6 block: inactive; SENP1 inh: inactive

What do the screens show for `CCC(C)c1ccc(OCCCCN2CCOCC2)cc1` (centres undefined)?
SENP8 block-1: inactive; SENP8 block-2: inactive; SENP7 block: inactive; SENP6 block: inactive; SENP1 inh: inactive

How did CCn1c(SCC(=O)N2CCCCCC2)nc2c(c1=O)SCC2 do in these assays?
SENP8 block-1: inactive; SENP8 block-2: inactive; SENP7 block: inactive; SENP6 block: inactive; SENP1 inh: inactive

What do the screens show for `N=c1oc2ccc(Br)cc2cc1C(=O)NCc1ccccc1`?
SENP8 block-1: inactive; SENP8 block-2: inactive; SENP7 block: inactive; SENP6 block: inactive; SENP1 inh: inactive

Results for Cc1cc(C(=O)OCC(=O)N2CCC(c3ccccc3)=N2)ccc1[N+](=O)[O-] ?
SENP8 block-1: inactive; SENP8 block-2: inactive; SENP7 block: inactive; SENP6 block: inactive; SENP1 inh: inactive

Results for CCCC(=O)Nc1cccc(NC(=O)c2cccc([N+](=O)[O-])c2C)c1 ?
SENP8 block-1: inactive; SENP8 block-2: inactive; SENP7 block: inactive; SENP6 block: inactive; SENP1 inh: inactive

Results for Cc1cc(C)nc(SCc2ccc(C(=O)N/N=C3\CCCC(=O)C3)cc2)n1 ?
SENP8 block-1: inactive; SENP8 block-2: inactive; SENP7 block: inactive; SENP6 block: inactive; SENP1 inh: inactive

What do the screens show for `CCCCNC(=O)c1sc(=S)n2c1[nH]c(=O)c1ccccc12`?
SENP8 block-1: inactive; SENP8 block-2: inactive; SENP7 block: inactive; SENP6 block: 85; SENP1 inh: inactive; SENP8 conf: inactive; SENP6 confirm: inactive; SENP7 confirm: inactive; Casp3 select: inactive; SENP luc ctr: inactive

What do the screens show for `CC(C)CNC(=S)NNC(=O)c1csc2c1CCCC2`?
SENP8 block-1: inactive; SENP8 block-2: inactive; SENP7 block: 50; SENP6 block: inactive; SENP1 inh: inactive; SENP8 conf: inactive; SENP6 confirm: inactive; SENP7 confirm: inactive; Casp3 select: inactive; SENP luc ctr: inactive

Results for COc1ccc(NC(=O)C=C(C)C)cc1Cl ?
SENP8 block-1: inactive; SENP8 block-2: 93; SENP7 block: inactive; SENP6 block: 94; SENP1 inh: inactive; SENP8 conf: inactive; SENP6 confirm: 94; SENP7 confirm: 100; Casp3 select: 96; SENP luc ctr: 94

How did O=C1c2ccccc2C(=O)C1c1ccc(Br)cc1 do in these assays?
SENP8 block-1: inactive; SENP8 block-2: 93; SENP7 block: inactive; SENP6 block: 94; SENP1 inh: inactive; SENP8 conf: 96; SENP6 confirm: 94; SENP7 confirm: 100; Casp3 select: 89; SENP luc ctr: 95

What do the screens show for `CC(=O)c1cccc(NC(=S)Nc2cccc3ccccc23)c1`?
SENP8 block-1: inactive; SENP8 block-2: 61.6; SENP7 block: inactive; SENP6 block: 83.9; SENP1 inh: inactive; SENP8 conf: inactive; SENP6 confirm: inactive; SENP7 confirm: inactive; Casp3 select: inactive; SENP luc ctr: inactive

Results for Cc1ccc(-n2nnc(-c3cccnc3Cl)n2)cc1 ?
SENP8 block-1: inactive; SENP8 block-2: 52; SENP7 block: 76; SENP6 block: 74; SENP1 inh: inactive; SENP8 conf: inactive; SENP6 confirm: 52; SENP7 confirm: inactive; Casp3 select: inactive; SENP luc ctr: inactive

How did O=C(c1cc(-c2ccc(O)cc2)on1)N1CCCC1 do in these assays?
SENP8 block-1: inactive; SENP8 block-2: inactive; SENP7 block: inactive; SENP6 block: inactive; SENP1 inh: inactive

Screening results from PubChem.
